Results as given in ChEMBL document CHEMBL4325860, “Synthesis of novel 2-(1-adamantanylcarboxamido)thiophene derivatives. Selective cannabinoid type 2 (CB2) receptor agonists as potential agents for the treatment of skin inflammatory disease” (Eur J Med Chem, 2019).
Calls of active or inactive are those of the source. The rule behind the calls is not given here.

Columns and labels:
Cannabinoid receptor 2 [1] = target: T1, Cannabinoid receptor 2 (Homo sapiens, UniProt P34972); assay: Displacement of [3H]CP55940 from recombinant human CB2R expressed in HEK293 cell membranes at 10 uM measured after 90 mins relative to control
[2] = target: Cannabinoid receptor 1 (CB1R) (Homo sapiens, UniProt P21554); assay: Displacement of [3H]CP55940 from recombinant human CB1R expressed in HEK293 cell membranes at 10 uM measured after 90 mins relative to control; details: membranes of HEK293 cells expressing recombinant human CB1R, probe [3H]CP55940
Cannabinoid receptor 1 = Cannabinoid receptor 1 (Homo sapiens, UniProt P21554); assay: Displacement of [3H]CP55940 from recombinant human CB1R expressed in HEK293 cell membranes measured after 90 mins
Homo sapiens = organism: Homo sapiens; assay: Selectivity index, ratio of Ki for displacement of [3H]CP55940 from recombinant human CB1R expressed in HEK293 cell membranes to Ki for displacement of [3H]CP55940 from recombinant human CB2R expressed in HEK293 cell membranes
Summary of the method: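 Competition binding on membranes of HEK cells transfected with human CB1R or CB2R, radioligand [³H]CP-55,940. Ki from at least three separate experiments run in duplicate, reported as mean. Selectivity index = Ki(CB1R)/Ki(CB2R).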

Cannabinoid receptor 2 [3] = target: T1, Cannabinoid receptor 2; assay: Displacement of [3H]CP55940 from recombinant human CB2R expressed in HEK293 cell membranes measured after 90 mins
Cannabinoid receptor 2 [4] = target: T1, Cannabinoid receptor 2; assay: Agonist activity at recombinant human CB2R expressed in CHOK1 cells assessed as inhibition of NKH477-stimulated intracellular cAMP levels preincubated for 15 mins followed by CB2R agonist JWH133 addition and measured after 30 mins by chemiluminescent assay; format: functional, cell-based
Cannabinoid receptor 2 [5] = target: T1, Cannabinoid receptor 2; assay: Activity at recombinant human CB2R expressed in CHOK1 cells assessed as effect on basal intracellular cAMP levels at higher concentration measured after 30 mins by chemiluminescent assay; format: functional, cell-based
Cannabinoid receptor 2 [6] = target: T1, Cannabinoid receptor 2; assay: Agonist activity at recombinant human CB2R expressed in CHOK1 cells assessed as inhibition of NKH477-stimulated intracellular cAMP levels after 30 mins by chemiluminescent assay; format: functional, cell-based
Summary of the method: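 cAMP Hunter enzyme fragment complementation assay with chemiluminescent detection, in stable CHO cells expressing human CB2R, stimulated with NKH-477. Concentration-response curves. Response normalized with NKH-477 alone as 100%. Mean ± SEM of three independent experiments run in triplicate.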

HaCaT [7] = assay: Antiinflammatory activity in human HaCaT cells assessed as inhibition of polyinosinic polycytidylic acid-stimulated MCP2 release at 10 uM measured after 6 hrs in presence of CB2R antagonist AM630 by ELISA; format: functional, cell-based
Summary of the method: (§1)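 HaCaT keratinocytes stimulated with poly-(I:C) at 100 µg/mL. MCP-2 release measured with test agent at 10 µM, alone or co-incubated with the CB2R antagonist AM630 at 0.1 µM.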

HaCaT [8] = assay: Antiinflammatory activity in human HaCaT cells assessed as inhibition of polyinosinic polycytidylic acid-stimulated MCP2 release at 10 uM measured after 6 hrs by ELISA; format: functional, cell-based; summary of the method: as §1

Cannabinoid receptor 1, sequence (P21554 whole entry): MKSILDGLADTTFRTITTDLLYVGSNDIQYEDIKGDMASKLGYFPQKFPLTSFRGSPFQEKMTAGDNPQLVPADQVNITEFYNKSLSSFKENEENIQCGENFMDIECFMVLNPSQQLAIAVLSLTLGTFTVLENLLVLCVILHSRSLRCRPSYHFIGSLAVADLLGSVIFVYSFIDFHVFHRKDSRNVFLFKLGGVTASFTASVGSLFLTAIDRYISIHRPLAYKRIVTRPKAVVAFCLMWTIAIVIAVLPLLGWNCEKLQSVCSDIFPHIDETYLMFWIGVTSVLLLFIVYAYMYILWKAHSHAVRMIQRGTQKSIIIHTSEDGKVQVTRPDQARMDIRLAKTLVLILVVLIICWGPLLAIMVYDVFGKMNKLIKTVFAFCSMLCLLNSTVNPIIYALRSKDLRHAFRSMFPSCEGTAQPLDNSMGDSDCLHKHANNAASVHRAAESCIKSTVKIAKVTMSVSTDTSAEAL
Cannabinoid receptor 1 (CB1R), sequence (P21554 whole entry): as above
T1 sequence (P34972 whole entry): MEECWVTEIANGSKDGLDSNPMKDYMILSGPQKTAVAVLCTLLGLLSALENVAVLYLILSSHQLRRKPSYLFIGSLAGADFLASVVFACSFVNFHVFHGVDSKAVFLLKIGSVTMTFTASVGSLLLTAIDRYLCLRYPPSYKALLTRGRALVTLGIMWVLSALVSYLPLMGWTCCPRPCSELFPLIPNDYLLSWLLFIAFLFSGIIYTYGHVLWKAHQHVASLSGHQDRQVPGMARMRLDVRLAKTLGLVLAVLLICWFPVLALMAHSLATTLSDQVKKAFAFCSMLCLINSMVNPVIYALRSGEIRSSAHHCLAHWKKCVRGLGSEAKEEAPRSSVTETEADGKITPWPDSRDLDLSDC

In the case of CCc1c(C)sc(NC(=O)c2ccc(Cl)cc2)c1C(=O)OC, the inhibition (Cannabinoid receptor 2 [1]) is reported as > 50%, the inhibition at 1.5 h, 10 µM [2] is reported as < 50% and the Ki (Cannabinoid receptor 1) is reported as > 10000 nM. The Ratio Ki (Homo sapiens) was > 16 and the Ki (Cannabinoid receptor 2 [3]) was 621 nM.

In the case of COc1ccc(C(=O)c2c(C)n(CCN3CCOCC3)c3cc(I)ccc23)cc1, the inhibition (Cannabinoid receptor 2 [1]) is reported as > 50% and the inhibition at 1.5 h, 10 µM [2] is reported as < 50%.

With Cc1ccc(Cn2nc(C(=O)N[C@@H]3C(C)(C)[C@@H]4CC[C@@]3(C)C4)cc2-c2ccc(Cl)c(C)c2)cc1 the inhibition at 1.5 h, 10 µM [2] was < 50%.

For COC(=O)c1nn(C)cc1NC(=O)C12CC3CC(CC(C3)C1)C2, the inhibition (Cannabinoid receptor 2 [1]) was > 50%, the inhibition at 1.5 h, 10 µM [2] was < 50% and the Ki (Cannabinoid receptor 1) was > 10000 nM. For the same compound, the Ratio Ki (Homo sapiens) was > 11 and the Ki (Cannabinoid receptor 2 [3]) was 845 nM.

In the case of COC(=O)c1c(NC(=O)N2CCOCC2)sc2c1CCCC2, the inhibition (Cannabinoid receptor 2 [1]) is reported as > 50%, the inhibition at 1.5 h, 10 µM [2] is reported as < 50% and the Ki (Cannabinoid receptor 1) is reported as > 10000 nM. The Ratio Ki (Homo sapiens) was > 4 and the Ki (Cannabinoid receptor 2 [3]) was 2490 nM.

With CCCCc1sc(NC(=O)C23CC4CC(CC(C4)C2)C3)c(C(=O)OC)c1C the inhibition (Cannabinoid receptor 2 [1]) was > 50%, the inhibition at 1.5 h, 10 µM [2] was < 50% and the Ki (Cannabinoid receptor 1) was 58.9 nM. For the same compound, the inhibition (Cannabinoid receptor 2 [4]) was “inactive”, the Ratio Ki (Homo sapiens) was 34 and the Activity (Cannabinoid receptor 2 [5]) was “inactive”. For the same compound, the Ki (Cannabinoid receptor 2 [3]) was 1.72 nM and the EC50 (Cannabinoid receptor 2 [6]) was 1140 nM.

COC(=O)c1c(NC(=O)C23CC4CC(CC(C4)C2)C3)sc(C)c1C was tested, and the inhibition (Cannabinoid receptor 2 [1]) was > 50%, the inhibition at 1.5 h, 10 µM [2] was < 50% and the Ki (Cannabinoid receptor 1) was > 10000 nM. The inhibition (Cannabinoid receptor 2 [4]) was “inactive”, the Ratio Ki (Homo sapiens) was > 1080 and the Ki (Cannabinoid receptor 2 [3]) was 9.24 nM. The EC50 (Cannabinoid receptor 2 [6]) was 318 nM.

In the case of COC(=O)c1c(NC(=O)C23CC4CC(CC(C4)C2)C3)cnn1C, the inhibition (Cannabinoid receptor 2 [1]) is reported as > 50%, the inhibition at 1.5 h, 10 µM [2] is reported as < 50% and the Ki (Cannabinoid receptor 1) is reported as > 10000 nM. For the same compound, the Ratio Ki (Homo sapiens) was > 9 and the Ki (Cannabinoid receptor 2 [3]) was 1080 nM.

CCCc1cc(C(=O)OC)c(NC(=O)C23CC4CC(CC(C4)C2)C3)s1 was tested, and the inhibition (Cannabinoid receptor 2 [1]) was > 50%, the inhibition at 1.5 h, 10 µM [2] was < 50% and the Ki (Cannabinoid receptor 1) was 1340 nM. It also gave a Ratio Ki (Homo sapiens) of 186 and a Ki (Cannabinoid receptor 2 [3]) of 7.21 nM.

In the case of COC(=O)c1cccnc1NC(=O)C12CC3CC(CC(C3)C1)C2, the inhibition (Cannabinoid receptor 2 [1]) is reported as > 50%, the inhibition at 1.5 h, 10 µM [2] is reported as < 50% and the Ki (Cannabinoid receptor 1) is reported as > 10000 nM. The Ratio Ki (Homo sapiens) was > 8 and the Ki (Cannabinoid receptor 2 [3]) was 1220 nM.

In the case of CCc1c(C)sc(NC(=O)C23CC4CC(CC(C4)C2)C3)c1C(=O)OC, the inhibition (Cannabinoid receptor 2 [1]) is reported as > 50%, the inhibition (HaCaT [7]) is reported as “inactive” and the inhibition at 1.5 h, 10 µM [2] is reported as < 50%. The Ki (Cannabinoid receptor 1) was 185 nM, the inhibition (HaCaT [8]) was “Active” and the inhibition (Cannabinoid receptor 2 [4]) was “inactive”. For the same compound, the Ratio Ki (Homo sapiens) was 75, the Ki (Cannabinoid receptor 2 [3]) was 2.46 nM and the EC50 (Cannabinoid receptor 2 [6]) was 197 nM.

With CCc1sc(NC(=O)C23CC4CC(CC(C4)C2)C3)c(C(=O)OC)c1C the inhibition (Cannabinoid receptor 2 [1]) was > 50%, the inhibition at 1.5 h, 10 µM [2] was < 50% and the Ki (Cannabinoid receptor 1) was 2120 nM. The inhibition (Cannabinoid receptor 2 [4]) was “inactive”, the Ratio Ki (Homo sapiens) was 358 and the Ki (Cannabinoid receptor 2 [3]) was 5.92 nM. For the same compound, the EC50 (Cannabinoid receptor 2 [6]) was 371 nM.

For COC(=O)c1ccsc1NC(=O)C12CC3CC(CC(C3)C1)C2, the inhibition (Cannabinoid receptor 2 [1]) was > 50%, the inhibition at 1.5 h, 10 µM [2] was < 50% and the Ki (Cannabinoid receptor 1) was > 10000 nM. The Ratio Ki (Homo sapiens) was > 68 and the Ki (Cannabinoid receptor 2 [3]) was 1320 nM.

In the case of COC(=O)c1c(NC(=O)NC23CC4CC(CC(C4)C2)C3)sc2c1CCCC2, the inhibition (Cannabinoid receptor 2 [1]) is reported as > 50%, the inhibition at 1.5 h, 10 µM [2] is reported as < 50% and the Ki (Cannabinoid receptor 1) is reported as > 10000 nM. The Ratio Ki (Homo sapiens) was > 477 and the Ki (Cannabinoid receptor 2 [3]) was 21 nM.

For COC(=O)c1c(NC(=O)C23CC4CC(CC(C4)C2)C3)sc2c1CCSC2, the inhibition (Cannabinoid receptor 2 [1]) was > 50%, the inhibition at 1.5 h, 10 µM [2] was < 50% and the Ki (Cannabinoid receptor 1) was > 10000 nM. For the same compound, the Ratio Ki (Homo sapiens) was > 197 and the Ki (Cannabinoid receptor 2 [3]) was 50.7 nM.

With COC(=O)c1cc(-c2ccccc2)sc1NC(=O)C12CC3CC(CC(C3)C1)C2 the inhibition (Cannabinoid receptor 2 [1]) was > 50%, the inhibition at 1.5 h, 10 µM [2] was < 50% and the Ki (Cannabinoid receptor 1) was > 10000 nM. The Ratio Ki (Homo sapiens) was > 1540 and the Ki (Cannabinoid receptor 2 [3]) was 6.48 nM.

For CCc1c(C)sc(NC(=O)c2ccc(F)cc2)c1C(=O)OC, the inhibition (Cannabinoid receptor 2 [1]) was > 50%, the inhibition at 1.5 h, 10 µM [2] was < 50% and the Ki (Cannabinoid receptor 1) was > 10000 nM. The Ratio Ki (Homo sapiens) was > 20 and the Ki (Cannabinoid receptor 2 [3]) was 496 nM.

For COC(=O)c1c(NC(=O)Oc2ccccc2)sc2c1CCCC2, the inhibition (Cannabinoid receptor 2 [1]) was > 50%, the inhibition at 1.5 h, 10 µM [2] was < 50% and the Ki (Cannabinoid receptor 1) was > 10000 nM. For the same compound, the Ratio Ki (Homo sapiens) was > 41 and the Ki (Cannabinoid receptor 2 [3]) was 244 nM.

With COC(=O)c1c(NC(=O)N2CCCCC2)sc2c1CCCC2 the inhibition (Cannabinoid receptor 2 [1]) was > 50%, the inhibition at 1.5 h, 10 µM [2] was < 50% and the Ki (Cannabinoid receptor 1) was > 10000 nM. For the same compound, the Ratio Ki (Homo sapiens) was > 51 and the Ki (Cannabinoid receptor 2 [3]) was 196 nM.

With COC(=O)c1c(NC(=O)C23CC4CC(CC(C4)C2)C3)sc2c1CCCC2 the inhibition (Cannabinoid receptor 2 [1]) was > 50%, the inhibition at 1.5 h, 10 µM [2] was < 50% and the Ki (Cannabinoid receptor 1) was > 10000 nM. For the same compound, the inhibition (Cannabinoid receptor 2 [4]) was “inactive”, the Ratio Ki (Homo sapiens) was > 1970 and the Activity (Cannabinoid receptor 2 [5]) was “inactive”. The Ki (Cannabinoid receptor 2 [3]) was 5.08 nM and the EC50 (Cannabinoid receptor 2 [6]) was 1530 nM.

For COC(=O)c1cc(C)sc1NC(=O)C12CC3CC(CC(C3)C1)C2, the inhibition (Cannabinoid receptor 2 [1]) was > 50%, the inhibition at 1.5 h, 10 µM [2] was < 50% and the Ki (Cannabinoid receptor 1) was > 10000 nM. For the same compound, the Ratio Ki (Homo sapiens) was > 433 and the Ki (Cannabinoid receptor 2 [3]) was 23.1 nM.

With COC(=O)c1c(-c2ccccc2)csc1NC(=O)C12CC3CC(CC(C3)C1)C2 the inhibition (Cannabinoid receptor 2 [1]) was > 50%, the inhibition at 1.5 h, 10 µM [2] was < 50% and the Ki (Cannabinoid receptor 1) was > 10000 nM. The Ratio Ki (Homo sapiens) was > 285 and the Ki (Cannabinoid receptor 2 [3]) was 35 nM.

With CCCc1c(C)sc(NC(=O)C23CC4CC(CC(C4)C2)C3)c1C(=O)OC the inhibition (Cannabinoid receptor 2 [1]) was > 50%, the inhibition at 1.5 h, 10 µM [2] was < 50% and the Ratio Ki (Homo sapiens) was 257.

For CCCCCc1sc(NC(=O)C23CC4CC(CC(C4)C2)C3)c(C(=O)OC)c1-c1ccccc1, the inhibition (Cannabinoid receptor 2 [1]) was > 50%, the inhibition at 1.5 h, 10 µM [2] was < 50% and the Ki (Cannabinoid receptor 1) was 519 nM. For the same compound, the Ratio Ki (Homo sapiens) was 65 and the Ki (Cannabinoid receptor 2 [3]) was 8.03 nM.

For COC(=O)c1[nH]ccc1NC(=O)C12CC3CC(CC(C3)C1)C2, the inhibition (Cannabinoid receptor 2 [1]) was > 50%, the inhibition at 1.5 h, 10 µM [2] was < 50% and the Ki (Cannabinoid receptor 1) was > 10000 nM. The Ratio Ki (Homo sapiens) was > 4 and the Ki (Cannabinoid receptor 2 [3]) was 2140 nM.

COC(=O)c1c(NC(=O)C23CC4CC(CC(C4)C2)C3)sc2c1CCS(=O)(=O)C2 was tested, and the inhibition (Cannabinoid receptor 2 [1]) was > 50%, the inhibition at 1.5 h, 10 µM [2] was < 50% and the Ki (Cannabinoid receptor 1) was > 10000 nM. For the same compound, the Ratio Ki (Homo sapiens) was > 6 and the Ki (Cannabinoid receptor 2 [3]) was 1670 nM.

COC(=O)c1c(C)noc1NC(=O)C12CC3CC(CC(C3)C1)C2 was tested, and the inhibition (Cannabinoid receptor 2 [1]) was > 50%, the inhibition at 1.5 h, 10 µM [2] was < 50% and the Ki (Cannabinoid receptor 1) was > 10000 nM. The Ratio Ki (Homo sapiens) was > 154 and the Ki (Cannabinoid receptor 2 [3]) was 64.7 nM.
